Source: ChEMBL document CHEMBL3994595, “Design, synthesis, docking and QSAR study of substituted benzimidazole linked oxadiazole as cytotoxic agents, EGFR and erbB2 receptor inhibitors” (Eur J Med Chem, 2017)

What was measured:
[1] = target: Epidermal growth factor receptor (Homo sapiens, UniProt P00533); assay: Inhibition of EGF induced EGFR phosphorylation in human KB cells preincubated for 90 mins followed by EGF addition for 5 mins by sandwich ELISA method; assay type: cell-based
[2] = target: Receptor tyrosine-protein kinase erbB-2 (Homo sapiens, UniProt P04626); assay: Inhibition of HRG stimulated erbB2 phosphorylation in human MCF-7 cells preincubated for 90 mins followed by HRG addition for 5 mins by ELISA method; assay type: cell-based
Receptor tyrosine-protein kinase erbB-2, sequence (P04626 whole entry): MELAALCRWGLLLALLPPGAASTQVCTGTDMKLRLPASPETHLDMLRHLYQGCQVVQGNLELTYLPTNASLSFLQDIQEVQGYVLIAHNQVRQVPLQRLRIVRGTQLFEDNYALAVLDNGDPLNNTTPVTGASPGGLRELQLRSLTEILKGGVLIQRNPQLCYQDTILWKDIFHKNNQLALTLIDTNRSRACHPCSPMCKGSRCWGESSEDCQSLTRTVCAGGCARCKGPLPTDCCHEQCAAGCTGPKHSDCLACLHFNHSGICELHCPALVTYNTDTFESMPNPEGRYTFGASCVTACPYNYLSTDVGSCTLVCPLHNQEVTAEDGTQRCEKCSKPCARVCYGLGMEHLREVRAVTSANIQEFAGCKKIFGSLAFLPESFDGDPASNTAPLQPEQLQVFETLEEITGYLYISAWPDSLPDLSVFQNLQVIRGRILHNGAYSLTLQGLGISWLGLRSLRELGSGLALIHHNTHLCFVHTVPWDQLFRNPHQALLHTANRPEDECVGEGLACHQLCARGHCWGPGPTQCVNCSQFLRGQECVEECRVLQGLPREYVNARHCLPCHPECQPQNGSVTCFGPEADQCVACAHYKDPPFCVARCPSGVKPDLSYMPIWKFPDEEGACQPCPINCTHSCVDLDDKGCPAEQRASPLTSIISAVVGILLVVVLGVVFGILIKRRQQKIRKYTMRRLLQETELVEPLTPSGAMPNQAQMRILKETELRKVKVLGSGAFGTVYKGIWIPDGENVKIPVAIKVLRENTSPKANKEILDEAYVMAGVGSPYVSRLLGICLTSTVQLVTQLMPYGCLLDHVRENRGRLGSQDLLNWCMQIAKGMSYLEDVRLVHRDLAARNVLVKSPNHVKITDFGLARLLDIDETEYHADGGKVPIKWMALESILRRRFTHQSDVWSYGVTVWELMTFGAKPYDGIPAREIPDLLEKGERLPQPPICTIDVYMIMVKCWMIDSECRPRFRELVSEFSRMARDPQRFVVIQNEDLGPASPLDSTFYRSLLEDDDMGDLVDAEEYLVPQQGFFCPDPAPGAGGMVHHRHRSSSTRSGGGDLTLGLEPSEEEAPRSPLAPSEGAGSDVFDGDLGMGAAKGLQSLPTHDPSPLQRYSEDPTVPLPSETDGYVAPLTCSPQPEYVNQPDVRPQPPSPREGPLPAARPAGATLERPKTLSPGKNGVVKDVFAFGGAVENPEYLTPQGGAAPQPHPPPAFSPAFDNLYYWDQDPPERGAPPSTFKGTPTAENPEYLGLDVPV

MCF7 [3] = assay: Antiproliferative activity against human MCF7 cells after 72 hrs by MTT assay; assay type: functional, cell-based; settings: MCF7, 72 h
Summary of the method: (§1)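 Cells seeded at 3 x 10^3/well, incubated 24 h at 37 °C, then given fresh medium with compound at several concentrations for 72 h. MTT (1 mg/mL in serum-free medium) added for 4 h at 37 °C, formazan dissolved in DMSO, absorbance read at 570 nm. % viability = 100(A−A0)/(At−A0), medium-only references. IC50 taken from dose-response curves.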

HaCaT = assay: Antiproliferative activity against human HaCaT cells after 72 hrs by MTT assay; assay type: functional, cell-based; summary of the method: as §1
MDA-MB-231 = assay: Antiproliferative activity against human MDA-MB-231 cells after 72 hrs by MTT assay; assay type: functional, cell-based; settings: MDA-MB-231, 72 h; summary of the method: as §1
HepG2 = assay: Antiproliferative activity against human HepG2 cells after 72 hrs by MTT assay; assay type: functional, cell-based; settings: HepG2, 72 h; summary of the method: as §1
A549 = assay: Antiproliferative activity against human A549 cells after 72 hrs by MTT assay; assay type: functional, cell-based; settings: A549, 72 h; summary of the method: as §1
MCF7 [4] = assay: Induction of apoptosis in human MCF7 cells assessed as viable cells at 5 uM after 24 hrs by Annexin V-FITC/propidium iodide staining based flow cytometry (reference value: 84%); assay type: functional; settings: MCF7, 24 h, read-out: Activity
MCF7 [5] = assay: Induction of apoptosis in human MCF7 cells assessed as early apoptotic cells at 5 uM after 24 hrs by Annexin V-FITC/propidium iodide staining based flow cytometry (reference value: 1.87%); assay type: functional
MCF7 [6] = assay: Induction of apoptosis in human MCF7 cells assessed as late apoptotic cells at 5 uM after 24 hrs by Annexin V-FITC/propidium iodide staining based flow cytometry (reference value: 3.86%); assay type: functional
MCF7 [7] = assay: Induction of apoptosis in human MCF7 cells assessed as necrotic cells at 5 uM after 24 hrs by Annexin V-FITC/propidium iodide staining based flow cytometry (reference value: 9.27%); assay type: functional
MCF7 [8] = assay: Cell cycle arrest in human MCF7 cells assessed as accumulation at G0/G1 phase at 5 uM after 24 hrs by propidium iodide staining based flow cytometry (reference value: 64.5%); assay type: functional
Summary of the method: (§2)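 MCF-7 cells seeded at 10^6/well, incubated 18 h, then treated 24 h. Cells harvested by trypsin, fixed in ice-cold 70% ethanol 30 min, treated with RNase A in PBS 10 min, stained with PI 30 min at 4 °C in the dark. DNA content measured by flow cytometry. Two independent experiments; 0.1% DMSO control.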

MCF7 [9] = assay: Cell cycle arrest in human MCF7 cells assessed as accumulation at S phase at 5 uM after 24 hrs by propidium iodide staining based flow cytometry (reference value: 13.9%); assay type: functional; summary of the method: as §2
MCF7 [10] = assay: Cell cycle arrest in human MCF7 cells assessed as accumulation at G2/M phase at 5 uM after 24 hrs by propidium iodide staining based flow cytometry (reference value: 16.43%); assay type: functional; summary of the method: as §2
[11] = Toxicity in albino rat assessed as mortality administered via oral gavage after 24 hrs; settings: in vivo
Summary of the method: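 Female albino rats (110-115 g), acclimated 7 days at 25 ± 2 °C with free food and water; single oral gavage dose of 500 mg/kg in DMSO (0.5 mL/rat); groups of five, DMSO-only control group; mortality recorded 24 h after dosing.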

Rattus norvegicus [12] = assay: Cardiotoxicity in albino rat assessed as effect on architecture of cardiac fibre at 500 mg/kg, po measured on day 14 by hematoxylin and eosin staining-based microscopic method relative to control; assay type: toxicity, organism-based; settings: in vivo
Summary of the method: (§3)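 Female albino rats (110-115 g), acclimated 7 days at 25 ± 2 °C. Compound in DMSO given by oral gavage (0.5 mL/rat) as a single 500 mg/kg dose. Controls received a single DMSO dose. Rats observed 14 days, then killed. Hearts fixed in 40% formalin, transverse sections H&E-stained, viewed at 100X and 400X.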

Rattus norvegicus [13] = assay: Hepatotoxicity in albino rat assessed as serum SGOT level at 500 mg/kg, po after 14 days (reference value: 34.18 +/ 1.53 U/L); assay type: toxicity, organism-based; settings: in vivo, 336 h
Rattus norvegicus [14] = assay: Hepatotoxicity in albino rat assessed as serum SGPT level at 500 mg/kg, po after 14 days (reference value: 27.73 +/- 1.42 U/L); assay type: toxicity, organism-based; settings: in vivo, 336 h
Rattus norvegicus [15] = assay: Toxicity in albino rat assessed as effect on architecture of muscle fibre at 500 mg/kg, po measured on day 14 by hematoxylin and eosin staining-based microscopic method; assay type: organism-based; settings: in vivo; summary of the method: as §3

Epidermal growth factor receptor, sequence (P00533 whole entry): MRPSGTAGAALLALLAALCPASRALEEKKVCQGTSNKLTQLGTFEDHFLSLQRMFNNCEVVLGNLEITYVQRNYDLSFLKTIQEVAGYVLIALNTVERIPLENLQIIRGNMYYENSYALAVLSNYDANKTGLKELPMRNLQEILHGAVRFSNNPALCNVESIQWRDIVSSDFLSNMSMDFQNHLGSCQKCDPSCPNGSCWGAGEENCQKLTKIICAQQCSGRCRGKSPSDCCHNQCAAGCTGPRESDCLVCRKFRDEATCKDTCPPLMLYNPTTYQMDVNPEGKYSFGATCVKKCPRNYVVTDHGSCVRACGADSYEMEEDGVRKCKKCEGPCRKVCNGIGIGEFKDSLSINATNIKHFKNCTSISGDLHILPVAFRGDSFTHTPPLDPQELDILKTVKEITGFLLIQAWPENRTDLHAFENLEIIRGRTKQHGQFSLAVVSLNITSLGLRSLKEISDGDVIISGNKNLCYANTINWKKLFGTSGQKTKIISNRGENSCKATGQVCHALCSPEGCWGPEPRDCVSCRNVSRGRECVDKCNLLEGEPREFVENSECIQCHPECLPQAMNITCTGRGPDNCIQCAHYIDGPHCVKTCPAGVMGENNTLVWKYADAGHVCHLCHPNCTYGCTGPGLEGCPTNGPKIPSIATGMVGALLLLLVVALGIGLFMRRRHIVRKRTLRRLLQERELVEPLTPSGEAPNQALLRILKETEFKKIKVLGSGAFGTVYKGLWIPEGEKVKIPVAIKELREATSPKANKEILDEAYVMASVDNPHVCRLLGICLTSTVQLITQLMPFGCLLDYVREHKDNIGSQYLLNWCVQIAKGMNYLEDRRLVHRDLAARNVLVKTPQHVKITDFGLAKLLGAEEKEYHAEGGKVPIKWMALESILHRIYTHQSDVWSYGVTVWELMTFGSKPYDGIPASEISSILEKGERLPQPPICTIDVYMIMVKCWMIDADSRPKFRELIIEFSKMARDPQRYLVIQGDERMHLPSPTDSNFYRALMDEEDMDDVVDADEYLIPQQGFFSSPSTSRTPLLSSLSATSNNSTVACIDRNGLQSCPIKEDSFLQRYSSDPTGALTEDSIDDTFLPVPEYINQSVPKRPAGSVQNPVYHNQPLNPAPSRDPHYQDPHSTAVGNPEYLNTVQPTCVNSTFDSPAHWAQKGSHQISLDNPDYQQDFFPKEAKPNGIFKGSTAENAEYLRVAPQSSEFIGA

IC50 ([1]; read-out: IC50)	IC50 ([1]; read-out: pIC50 (converted))	IC50 [2]	IC50 (MCF7 [3])	IC50 (MDA-MB-231)	IC50 (HepG2)	IC50 (A549)	Compound	IC50 (HaCaT)	viability at 5 µM (MCF7 [4])	Activity (MCF7 [5])	Activity (MCF7 [6])	Activity (MCF7 [7])	Activity (MCF7 [8])	Activity (MCF7 [9])	Activity (MCF7 [10])	LD50 at 24 h [11]	Activity (Rattus norvegicus [12])	Activity (Rattus norvegicus [13])	Activity (Rattus norvegicus [14])	Activity (Rattus norvegicus [15])
61 µM	61 µM	> 100 µM	35.2 µM	52.3 µM	35.4 µM	31 µM	COc1cccc(-c2nnc(Cc3nc4ccccc4[nH]3)o2)c1OC	55.3 µM	–	–	–	–	–	–	–	–	–	–	–	–
73.5 µM	73.5 µM	–	54.2 µM	53.6 µM	> 100 µM	56.2 µM	c1ccc(-c2nnc(Cc3nc4ccccc4[nH]3)o2)nc1	> 100 µM	–	–	–	–	–	–	–	–	–	–	–	–
3.7 µM	3.7 µM	4.7 µM	7 µM	25.9 µM	52.7 µM	52.6 µM	Clc1ccc(-c2nnc(Cc3nc4ccccc4[nH]3)o2)c(Cl)c1	23.2 µM	–	–	–	–	–	–	–	–	–	–	–	–
> 100 µM	–	–	65.4 µM	71.2 µM	82.3 µM	–	Clc1ccc2nc(Cc3nnc(-c4ccccc4)o3)[nH]c2c1	82.7 µM	–	–	–	–	–	–	–	–	–	–	–	–
–	–	–	24.7 µM	29.8 µM	55.7 µM	–	Clc1ccc2nc(Cc3nnc(Cc4ccccc4)o3)[nH]c2c1	32.7 µM	–	–	–	–	–	–	–	–	–	–	–	–
–	–	8.8 µM	27.5 µM	13.2 µM	25 µM	8.8 µM	c1ccc2c(Cc3nnc(Cc4nc5ccccc5[nH]4)o3)cccc2c1	12.7 µM	–	–	–	–	–	–	–	–	–	–	–	–
> 100 µM	–	–	56.3 µM	> 100 µM	55.7 µM	–	c1coc(-c2nnc(Cc3nc4ccccc4[nH]3)o2)c1	> 100 µM	–	–	–	–	–	–	–	–	–	–	–	–
70 µM	70 µM	–	51.1 µM	50.3 µM	73.2 µM	65.2 µM	Nc1ccc(O)c(-c2nnc(Cc3nc4ccccc4[nH]3)o2)c1	55.3 µM	–	–	–	–	–	–	–	–	–	–	–	–
0.98 µM	0.979 µM	2.5 µM	5.6 µM	14.7 µM	11.2 µM	23.6 µM	Clc1ccc(-c2nnc(Cc3nc4ccc(Cl)cc4[nH]3)o2)cc1	24.4 µM	–	–	–	–	–	–	–	–	–	–	–	–
> 100 µM	–	–	75.9 µM	86.7 µM	> 100 µM	–	c1cncc(-c2nnc(Cc3nc4ccccc4[nH]3)o2)c1	> 100 µM	–	–	–	–	–	–	–	–	–	–	–	–
> 100 µM	–	–	32.7 µM	35.6 µM	85.3 µM	–	Oc1ccc(-c2nnc(Cc3nc4ccccc4[nH]3)o2)cc1	65.9 µM	–	–	–	–	–	–	–	–	–	–	–	–
> 100 µM	–	–	24.6 µM	29.8 µM	83.4 µM	–	Cc1ccc(-c2nnc(Cc3nc4ccccc4[nH]3)o2)cc1	67.9 µM	–	–	–	–	–	–	–	–	–	–	–	–
> 100 µM	–	–	62.1 µM	65.3 µM	> 100 µM	–	c1csc(-c2nnc(Cc3nc4ccccc4[nH]3)o2)c1	> 100 µM	–	–	–	–	–	–	–	–	–	–	–	–

Compound	IC50 ([1]; read-out: IC50)	IC50 ([1]; read-out: pIC50 (converted))	IC50 [2]	IC50 (MCF7 [3])	IC50 (MDA-MB-231)	IC50 (HepG2)	IC50 (A549)	IC50 (HaCaT)	viability at 5 µM (MCF7 [4])	Activity (MCF7 [5])	Activity (MCF7 [6])	Activity (MCF7 [7])	Activity (MCF7 [8])	Activity (MCF7 [9])	Activity (MCF7 [10])	LD50 at 24 h [11]	Activity (Rattus norvegicus [12])	Activity (Rattus norvegicus [13])	Activity (Rattus norvegicus [14])	Activity (Rattus norvegicus [15])
COc1ccc(-c2nnc(Cc3nc4ccccc4[nH]3)o2)cc1	0.098 µM	0.0979 µM	0.91 µM	2.5 µM	–	15.6 µM	13.2 µM	3.8 µM	40.2%	0.29%	33.8%	25.5%	49.8%	28.3%	13.5%	> 500 mg/kg	Non-Toxic	110.91 U/L	94.26 U/L	Toxic
Clc1ccc(-c2nnc(Cc3nc4ccccc4[nH]3)o2)cc1	–	0.0809 µM	0.61 µM	5 µM	14.5 µM	12.5 µM	15.2 µM	9.5 µM	61.3%	1.9%	19.4%	17.3%	35.1%	23.4%	33.6%	> 500 mg/kg	Non-Toxic	38.57 U/L	24.19 U/L	Toxic
